The values below come from ChEMBL document CHEMBL2429814 (J Med Chem, 2013).

Data set [1] concerns the target T1, Metabotropic glutamate receptor 5 (Homo sapiens, UniProt P41594). Put plainly: Positive allosteric modulation of mGluR5 (unknown origin).
Data set [2] is described as follows: Protein binding in (unknown origin) plasma. In kind it is ADME, cell-free. The following applies: read-out: PPB (converted).
Data set [3] is described as follows: Ratio of drug level in brain to plasma in (unknown origin). In kind it is ADME, cell-free. The settings on record: brain and plasma; read-out: BPR.
For data set [4], the target named is T2, Metabotropic glutamate receptor 5 (Rattus norvegicus, UniProt P31424). Kind of data set: Positive allosteric modulation of rat mGluR5 stably expressed in CHO cells assessed as calcium mobilization. In kind it is functional, cell-based.
T2 sequence (P31424 whole entry): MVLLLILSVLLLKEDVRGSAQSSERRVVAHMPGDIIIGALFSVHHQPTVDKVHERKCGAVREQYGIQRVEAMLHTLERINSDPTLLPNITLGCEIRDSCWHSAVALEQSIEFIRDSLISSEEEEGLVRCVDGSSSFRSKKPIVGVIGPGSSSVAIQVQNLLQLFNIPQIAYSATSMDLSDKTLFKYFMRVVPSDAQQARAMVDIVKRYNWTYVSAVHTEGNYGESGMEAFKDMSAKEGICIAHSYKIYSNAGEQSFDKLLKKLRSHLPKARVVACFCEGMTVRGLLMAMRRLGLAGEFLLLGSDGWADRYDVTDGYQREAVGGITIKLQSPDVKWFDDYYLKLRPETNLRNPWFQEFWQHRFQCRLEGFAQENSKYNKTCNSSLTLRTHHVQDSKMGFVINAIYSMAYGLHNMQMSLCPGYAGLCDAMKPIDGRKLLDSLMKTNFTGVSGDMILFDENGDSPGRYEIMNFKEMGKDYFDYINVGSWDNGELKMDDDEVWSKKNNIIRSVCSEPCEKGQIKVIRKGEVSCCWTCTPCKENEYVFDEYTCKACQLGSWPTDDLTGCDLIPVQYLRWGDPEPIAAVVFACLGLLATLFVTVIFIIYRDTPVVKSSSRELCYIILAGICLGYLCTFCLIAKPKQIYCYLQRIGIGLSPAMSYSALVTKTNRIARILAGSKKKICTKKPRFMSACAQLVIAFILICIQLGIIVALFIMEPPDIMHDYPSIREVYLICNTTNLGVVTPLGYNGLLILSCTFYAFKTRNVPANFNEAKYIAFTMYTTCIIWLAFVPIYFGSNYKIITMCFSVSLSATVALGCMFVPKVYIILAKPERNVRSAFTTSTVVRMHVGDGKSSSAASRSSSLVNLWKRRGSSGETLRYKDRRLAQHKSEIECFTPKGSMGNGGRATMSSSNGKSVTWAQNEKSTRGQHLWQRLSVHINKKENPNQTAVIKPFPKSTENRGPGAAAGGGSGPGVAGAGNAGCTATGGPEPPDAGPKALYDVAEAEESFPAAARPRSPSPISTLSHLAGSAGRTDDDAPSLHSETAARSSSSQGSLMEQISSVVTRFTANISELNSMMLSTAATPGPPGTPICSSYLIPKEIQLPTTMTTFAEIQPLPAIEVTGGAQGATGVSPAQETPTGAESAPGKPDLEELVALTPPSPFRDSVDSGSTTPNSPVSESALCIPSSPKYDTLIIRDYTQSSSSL
The target in data set [5] is T2, Metabotropic glutamate receptor 5. Put plainly: Positive allosteric modulation of rat mGluR5 stably expressed in HEK293 cells assessed as increase in intracellular calcium level by Fluo-4AM dye-based fluorescence assay. It counts as functional, cell-based. In short, it runs like this: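 HEK293 cells stably expressing rat mGlu5 (low receptor density line), 15,000 cells/well, grown overnight at 37°C/5% CO2. Loaded with Fluo-4AM for 50 min at 37°C in HBSS with 20 mM HEPES, 2.5 mM probenecid, pH 7.4. Triple add: compound, then EC20 glutamate 140 s later, then EC80 glutamate 60 s later. Calcium fluorescence read over time. Values are means of ≥3 independent experiments run in duplicate or triplicate.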

Data set [6] deals with Metabotropic glutamate receptor 5 (Rattus norvegicus) (UniProt P31424). Kind of data set: Potentiation of rat mGluR5 receptor stably expressed in HEK293 cells assessed as fold shift in glutamate concentration response curve at 10 uM relative to control. In kind it is cell-based. In short, it runs like this: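 HEK293 cells stably expressing rat mGlu5 were loaded with Fluo-4AM. Compound at 10 µM, or vehicle, was added, and a glutamate concentration-response curve followed 140 s later. The fold leftward shift of the glutamate curve was read from calcium fluorescence. Values are means of three independent experiments in triplicate.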
Chain of Metabotropic glutamate receptor 5 (Rattus norvegicus) (P31424 21-1203 limits assumed): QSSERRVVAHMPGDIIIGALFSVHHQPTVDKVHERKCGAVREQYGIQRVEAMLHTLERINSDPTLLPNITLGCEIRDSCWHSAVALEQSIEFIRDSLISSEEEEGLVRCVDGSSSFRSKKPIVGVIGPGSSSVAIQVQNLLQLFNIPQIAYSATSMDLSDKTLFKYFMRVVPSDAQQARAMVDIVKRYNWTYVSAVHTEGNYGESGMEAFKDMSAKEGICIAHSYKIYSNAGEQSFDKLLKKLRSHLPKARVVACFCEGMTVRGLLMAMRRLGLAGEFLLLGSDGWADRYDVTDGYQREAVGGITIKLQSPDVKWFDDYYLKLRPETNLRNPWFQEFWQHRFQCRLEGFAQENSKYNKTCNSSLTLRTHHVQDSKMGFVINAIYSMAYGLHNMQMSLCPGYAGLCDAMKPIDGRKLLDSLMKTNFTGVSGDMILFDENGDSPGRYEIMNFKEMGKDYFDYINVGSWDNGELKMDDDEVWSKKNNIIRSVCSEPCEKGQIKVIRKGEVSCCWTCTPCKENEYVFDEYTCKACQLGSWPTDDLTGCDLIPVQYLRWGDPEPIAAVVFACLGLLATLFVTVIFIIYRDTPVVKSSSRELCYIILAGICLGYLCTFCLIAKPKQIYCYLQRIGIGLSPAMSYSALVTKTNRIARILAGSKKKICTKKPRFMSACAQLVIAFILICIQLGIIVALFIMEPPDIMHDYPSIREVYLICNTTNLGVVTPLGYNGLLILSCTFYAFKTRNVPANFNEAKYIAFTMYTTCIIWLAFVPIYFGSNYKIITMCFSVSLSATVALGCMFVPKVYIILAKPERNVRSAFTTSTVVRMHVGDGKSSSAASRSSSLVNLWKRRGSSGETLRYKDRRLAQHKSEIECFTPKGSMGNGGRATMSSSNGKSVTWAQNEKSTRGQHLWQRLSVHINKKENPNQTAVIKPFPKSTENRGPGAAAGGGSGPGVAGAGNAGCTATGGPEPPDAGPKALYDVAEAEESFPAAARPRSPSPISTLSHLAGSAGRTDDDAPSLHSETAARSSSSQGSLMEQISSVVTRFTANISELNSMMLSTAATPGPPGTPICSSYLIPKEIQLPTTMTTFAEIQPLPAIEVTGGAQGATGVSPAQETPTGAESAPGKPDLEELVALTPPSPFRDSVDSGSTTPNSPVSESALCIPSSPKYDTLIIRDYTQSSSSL

The nature of data set [7]: Agonist activity at rat mGluR5 W784A mutant stably expressed in HEK293 cells assessed as increase in intracellular calcium level at 1 to 100 uM by Fluo-4AM dye-based fluorescence assay. In kind it is cell-based. The following applies: hek293, 100 µM.
For data set [8], the target named is Metabotropic glutamate receptor 5 (Rattus norvegicus) (UniProt P31424). Put plainly: Positive allosteric modulation of rat mGluR5 stably expressed in HEK293 cells assessed as increase in intracellular calcium level by Fluo-4AM dye-based fluorescence assay relative to glutamate. In kind it is functional, cell-based.
A short description of data set [9]: Agonist activity at rat mGluR5 T780A mutant stably expressed in HEK293 cells assessed as increase in intracellular calcium level at 1 to 100 uM by Fluo-4AM dye-based fluorescence assay. The settings on record: hek293, 100 µM. In kind it is cell-based.
Data set [10] deals with T2, Metabotropic glutamate receptor 5. Put plainly: Positive allosteric modulation of rat mGluR5 stably expressed in HEK293 cells assessed as Ca2+ flux by FLIPR assay. In kind it is functional, cell-based.
Data set [11] deals with T1, Metabotropic glutamate receptor 5. Put plainly: Positive allosteric modulation of human mGluR5 stably expressed in HEK293 cells assessed as Ca2+ flux by FLIPR assay.

T1 sequence (P41594 whole entry): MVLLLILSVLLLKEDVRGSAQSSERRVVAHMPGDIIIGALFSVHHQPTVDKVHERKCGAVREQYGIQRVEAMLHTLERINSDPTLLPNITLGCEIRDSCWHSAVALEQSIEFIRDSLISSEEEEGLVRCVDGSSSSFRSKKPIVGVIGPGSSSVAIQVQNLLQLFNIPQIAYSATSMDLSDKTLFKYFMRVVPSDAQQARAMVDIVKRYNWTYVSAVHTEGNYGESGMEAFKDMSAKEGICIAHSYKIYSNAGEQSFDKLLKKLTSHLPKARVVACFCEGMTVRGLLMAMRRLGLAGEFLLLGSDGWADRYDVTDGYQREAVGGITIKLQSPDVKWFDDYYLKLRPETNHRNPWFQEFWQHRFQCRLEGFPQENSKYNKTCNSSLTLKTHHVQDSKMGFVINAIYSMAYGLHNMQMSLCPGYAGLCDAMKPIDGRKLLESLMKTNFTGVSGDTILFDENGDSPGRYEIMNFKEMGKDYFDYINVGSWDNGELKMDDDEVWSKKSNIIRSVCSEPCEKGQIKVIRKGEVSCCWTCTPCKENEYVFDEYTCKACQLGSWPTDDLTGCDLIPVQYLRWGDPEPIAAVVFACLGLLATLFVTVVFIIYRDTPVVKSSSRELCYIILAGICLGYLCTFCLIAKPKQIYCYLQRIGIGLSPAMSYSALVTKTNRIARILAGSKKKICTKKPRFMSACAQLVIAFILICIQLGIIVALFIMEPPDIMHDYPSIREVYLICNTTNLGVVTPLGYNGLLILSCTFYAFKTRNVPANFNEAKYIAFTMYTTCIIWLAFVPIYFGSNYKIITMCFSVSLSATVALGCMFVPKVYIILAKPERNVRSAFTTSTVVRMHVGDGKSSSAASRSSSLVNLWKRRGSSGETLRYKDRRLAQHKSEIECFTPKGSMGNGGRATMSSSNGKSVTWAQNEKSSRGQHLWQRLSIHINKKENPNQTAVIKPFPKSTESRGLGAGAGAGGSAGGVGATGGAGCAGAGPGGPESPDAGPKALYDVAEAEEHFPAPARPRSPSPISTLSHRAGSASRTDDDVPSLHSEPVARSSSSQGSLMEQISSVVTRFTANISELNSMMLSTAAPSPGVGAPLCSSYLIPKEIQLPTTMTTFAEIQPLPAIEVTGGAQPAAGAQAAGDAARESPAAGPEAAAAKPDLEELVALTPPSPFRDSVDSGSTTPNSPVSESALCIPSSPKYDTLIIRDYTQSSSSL

On to `Fc1cccc(/C=N/N=C/c2cccc(F)c2)c1`, for which, in data set [1], the EC50 worked out at 2600 nM.

For `O=C(NC1CCC1)c1ccc(C#Cc2cccc(F)c2)nc1`, the fraction unbound in [2] is 0.011. Also, the Kp in data set [3] is 0.13. In data set [4], the EC50 was 39 nM.

Regarding `C[C@@H](NC(=O)c1ccc(C#Cc2ccccn2)cn1)C(C)(C)O`, the EC50 is 41.3 nM in data set [5] (read-out: EC50) and 93.3 nM in [5] (read-out: pEC50 (converted)). Moreover, the fold change (FC) in data set [6] turned out to be 1.7. The Activity result in [7] is on record as “Active”; in [9] it was “Not Active”. Besides, the Efficacy in [8] worked out at 57.5%.

As for `O=C(c1ccc(F)cc1)N1CCC[C@H](c2nc(-c3ccc(F)cc3)no2)C1`, the EC50 is 55 nM in data set [10] and 157 nM in data set [11].
